The full list was thinned out, with hits kept by preference.
HUVEC inhibit = blocks proliferation of human endothelial cells | hit rate 1.1% among 86,000 | viability, % at 10 µM (by protocol) | AID 648 | HUVEC proliferation, CellTiter-Glo luminescence, 72 h; hits give low values;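 active = viability at or below 30%; inactive = viability above 30%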;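 also: 100% = median luminescence of DMSO-only cell control wells on each plate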
PTEN del growth = PTEN-deleted cell growth suppression; HCT116 PTEN-null viability, CellTiter-Glo, 60 h; hits give low values; viability, % at 10 µM; hit rate 1.2% among 140,000; AID 827;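 active = viability at or below a set limit, 4 SD under the median of all tested compounds, cut at about 3.7% in these data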;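 also: PTEN knockout HCT116 line with beta catenin targeted HCT116 as companion control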
H69AR growth 86K = growth inhibitors of human H69AR lung tumor cells. hit rate 6% among 85,000. H69AR lung tumor viability, ATP luminescence, 72 h; hits give low values. viability, % at 10 µM. AID 598;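 active = viability at or below 40%; inactive = viability above 40%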;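 also: multidrug resistant small cell line overexpressing MRP-1 efflux transporter; 100% = mean luminescence of untreated control wells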
Fibroblast inh = blocks proliferation of human lung fibroblasts; AID 719; LL 47 human lung fibroblast viability, ATP luminescence; hits give low values; viability, % at 10 µM; hit rate 1.1% among 85,000;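 active = viability at or below 50% in the single dose screen; inactive = viability above 50%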;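 also: compound exposure lasted 72 h before the ATP readout; 100% = median luminescence of untreated cell-only wells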
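Material: human lung fibroblast line LL 47, low passage; Evaluation: viability percentage against median untreated-cell control; Buffer or medium: 15% FBS in IMEM; Incubation: 72 h compound exposure at 37 °C after overnight plating; Dosing: 0.1% DMSO in all compound wells; Measured by: CellTiter-Glo luminescence.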
HCT116 bCat-KO = beta-catenin-lacking colon tumor cell growth suppression; HCT116 beta-catenin knockout viability, CellTiter-Glo, 60 h; hits give low values; viability, % at 10 µM; hit rate 1.5% among 140,000; AID 818;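 active = viability at or under a set limit, the compound median less 4 SD, cut at about 6% in these data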;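 also: 0% = Hyamine 1622 control at 20 µM and 100% = untreated cell control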
Active calls of the source: *; x = no result given; ! = not active in a repeat.

SMILES	HUVEC inhibit	PTEN del growth	H69AR growth 86K	Fibroblast inh	HCT116 bCat-KO
CCC(C)n1ncn(-c2ccc(N3CCN(c4ccc(O)cc4)CC3)cc2)c1=O (centres undefined)	x	70.2	x	x	77.4
Cc1cccc(C(=O)NC(NC(=S)Nc2ccc(S(N)(=O)=O)cc2)C(Cl)(Cl)Cl)c1 (centres undefined)	x	88.3	x	x	84.1
O=[N+]([O-])c1ccc(/C=N/Nc2nc(N3CCCCCC3)nc(N3CCCCCC3)n2)o1	69.8	31.9	28.5*	85.0	49.3
O=C(c1ccc2c(=O)n(CC3CCCO3)c(=S)[nH]c2c1)N1CCN(c2ccccc2)CC1 (centres undefined)	107.8	1.5*	70.1	97.3	1.1*
Cc1ccc(-n2nnnc2C(Cl)c2nnnn2-c2ccc(C)cc2)cc1	x	1.1*	x	x	1.6*
Cc1cc(C(=O)N/N=C/c2cc(Br)cc(Br)c2OC(=O)c2ccccc2)n[nH]1	x	7.9	x	x	5.1*
O=C1c2cccc3c(N4CCCCC4)ccc(c23)C(=O)N1c1ccccn1	x	66.4	x	x	65.8
O=C(CC1SC(=NCCc2ccccc2)N(/N=C/c2cccs2)C1=O)Nc1ccc(Cl)cc1 (centres undefined)	x	48.2	x	x	59.2
CCNc1nc(NCC)n2c(SC(C(=O)Nc3cc(Cl)cc(Cl)c3)c3ccccc3)nnc2n1 (centres undefined)	x	1.2*	x	x	1.2*
Cc1cc(C(=O)CSc2nnc(-c3ccc(F)cc3)o2)c(C)n1CC1COc2ccccc2O1 (centres undefined)	51.6	71.3	33.5*	81.2	70.3
CCC(=O)N1CCc2cc(S(=O)(=O)CCC(=O)Nc3nc(C)cs3)ccc21	91.8	58.6	1.8*	87.6	59.8
CCCCCCC(=O)N1CCN(c2cc3c(cc2F)c(=O)c(C(=O)O)cn3CC)CC1	91.9	x	27.0*	86.5	x
COc1ccc(NC(=O)CSc2nnc(-c3cccs3)n2-c2ccccc2)cc1	20.9*	50.5	45.6	38.9*	52.5
CCOc1ccc2nc(Cl)c(/C=C/C(=O)c3ccco3)cc2c1	77.4	5.8	8.9*	93.0	14.4
COc1ccc(/C=N/n2cc(-c3ccccc3)nc2N)cc1	58.5	36.3	18.2*	82.3	34.7
COc1ccc(OC)c(S(=O)(=O)Nc2ccc(Oc3ccccc3)cc2)c1	90.6	71.5	94.4	91.6	85.3
CC(C)c1ccc(C2NC(=S)NC3=C2C(=O)CC(C)(C)C3)cc1 (centres undefined)	x	89.5	x	x	71.2
CCNC(=S)N1CCC(c2nc3ccccc3s2)CC1	x	95.3	x	x	90.7
N#Cc1ncc(-c2ccc3c(c2)OCCOCCOCCOCCO3)nc1C#N	x	40.0	x	x	31.0
Cc1ccc(C)c(N2CCN(CCCNC(=O)Cn3cc4c(n3)CCC(C)C4)CC2)c1 (centres undefined)	15.4*	8.6	45.5	73.2	9.9
O=C(Nc1nc2ccccc2n1CCN1CCOCC1)c1cn(-c2ccccc2)nc1-c1ccccc1	63.4	10.2	19.2*	53.4	16.6
COC(=O)c1cc(OC)c(OC)cc1NC(=O)C(C)c1ccc([N+](=O)[O-])cc1 (centres undefined)	x	82.0	x	x	94.1
COc1ccc2cc3cc(C(=O)Nc4ccc5c(c4)OCO5)oc3nc2c1	10.4*	63.3	24.2*	108.1	58.7
O=C(NNS(=O)(=O)c1ccc2ccccc2c1)c1cc(-c2ccccn2)nc2ccccc12	x	94.0	x	x	97.7
CCCCNC(=O)NC1(C(F)(F)F)Oc2ccccc2O1	63.8	94.3	21.9*	93.3	83.8
SMILES	HUVEC inhibit	PTEN del growth	H69AR growth 86K	Fibroblast inh	HCT116 bCat-KO
Cc1cccc(N2C(=O)C(Oc3ccc(Cl)cc3Cl)C2C=O)c1C (centres undefined)	x	4.5	x	x	5.2*
O=C(CN(C1CC1)S(=O)(=O)c1ccc(S(=O)(=O)N2CCCCCC2)cc1)Nc1ccccc1	77.4	99.3	37.1*	93.3	94.5
C=CCn1c(SCC(=O)c2[nH]c(C)c(C(C)=O)c2C)nnc1-c1ccncc1	110.8	77.5	87.0	107.8	79.5
COc1ccc(C(=O)c2c(C)c3cc(C)ccc3n2CC(O)CN2CCOCC2)cc1 (centres undefined)	x	64.1	x	x	69.2
C=CCn1c(COc2cccc(C)c2)nnc1SCn1nnc2ccccc2c1=O	x	96.2	x	x	85.8
O=C1C=C(NCCN2CCOCC2)C(=O)c2cnccc21	x	1.9*	x	x	1.8*
Cc1nc(/C=C/c2ccccc2)[nH]c(=O)c1-c1ccccc1	x	27.7	x	x	31.8
COc1ccccc1OCC(=O)N/N=C/C=C/c1ccc([N+](=O)[O-])o1	x	2.6*	x	x	3.2*
Nn1cnc2c(c1=O)C1(CCCCC1)Cc1ccccc1-2	x	89.2	x	x	84.5
O=C1C(Cl)=C(NCCCO)C(=O)c2ccccc21	96.2	11.1	7.4*	103.5	11.1
COc1cc(CNc2ccc(O)cc2)cc(Br)c1OCc1ccccc1F	x	78.7	x	x	83.2
Cc1ccc(N=Cc2nc(-c3ccco3)oc2O)cc1	89.6	71.0	84.7	99.3	56.7
COc1ccc(C2C=C(c3ccccc3)Nc3ncnn32)cc1 (centres undefined)	104.7	92.7	84.7	106.5	82.2
Cc1cccc(-c2c3c(=O)n(C)c(=O)n(C)c3c3c(C)cc(C)nn23)c1	92.5	x	82.2	97.1	x
Nc1c2c(nc3ccc(Br)cc13)N(Cc1ccccc1)CC2	x	85.9	x	x	86.3
Cc1cc(NC(=O)C2CCCCC2)ccc1NC(=O)c1ccccc1Cl	x	98.7	x	x	94.4
O=Cc1ccc(Sc2nnc(-c3ccccc3)o2)c([N+](=O)[O-])c1	2.4*	5.8	2.0*	78.7	16.7
CC1(C)CC(=O)CC(C2(O)C(=O)N(Cc3ccccc3)c3ccccc32)O1 (centres undefined)	94.5	9.9	28.5*	102.6	11.1
COc1ccc(C(=O)/C=C/c2ccc(N3CCCCC3)c([N+](=O)[O-])c2)cc1	x	102.6	x	x	98.5
COc1cccc(C2Nc3cc(Cl)c(S(N)(=O)=O)cc3S(=O)(=O)N2)c1 (centres undefined)	x	112.8	x	x	101.7
CN1CCN(c2nc(NCCOC34CC5CC(CC(C5)C3)C4)nc(OCC(F)(F)F)n2)CC1	9.5*	25.6	1.9*	56.2	29.9
O=c1c2c(nc3c(-c4ccc(Cl)cc4)c[nH]n13)CCCC2	58.4	14.3	19.8*	60.2	12.2
O=C1CC(c2ccc(Cl)cc2)SC(N(c2ccccc2)c2ccccc2)=N1 (centres undefined)	x	60.2	x	x	72.0
N=c1c2c(-c3ccccc3)c(-c3ccccc3)n(Cc3ccco3)c2ncn1Cc1ccccc1	2.1*	1.9*	9.9*	31.8*	1.1*
O=C(N/N=C\c1cn(-c2ccccc2)nc1-c1ccccc1)c1ccc(Br)o1	x	6.6	x	x	7.1
Cc1ccc(C(C(=O)Nc2ccc3c(c2)OCO3)N(C)C(=O)/C=C\c2ccc3c(c2)OCO3)cc1 (centres undefined)	x	91.8	x	x	90.0
CC(C(=O)Nc1sc2c(c1C(=O)NCc1ccco1)CCCC2)N1C(=O)c2ccccc2C1=O (centres undefined)	85.1	104.5	23.5*	99.7	108.9

Bioassay records as filed in PubChem BioAssay.
